Reference: ChEMBL document CHEMBL2074473, “Inhibitory effect of a bitter melon extract on the P-glycoprotein activity in intestinal Caco-2 cells” (Br J Pharmacol, 2004)

What follows are molecules tested against T1, ATP-dependent translocase ABCB1 (Homo sapiens, UniProt P08183) (assay: TP_TRANSPORTER: Rhodamine 123 accumulation in Caco-2 cells).
Assay type: functional, cell-based
Outline: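 Caco-2 monolayers (passages 40–66) grown 14 days on collagen-coated 24-well plates. Cells were equilibrated in HBSS with 4 mM bicarbonate and 10 mM HEPES, pH 7.4, then exposed to 15 μM rhodamine-123 ± sample (2 mg ml−1 extracts) for 2 h at 37°C. After ice-cold PBS/0.05% azide washes, fluorescence was read at ex 485/em 544 nm. Expressed as % of control, mean±s.d., n=4.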

T1 sequence (P08183 whole entry): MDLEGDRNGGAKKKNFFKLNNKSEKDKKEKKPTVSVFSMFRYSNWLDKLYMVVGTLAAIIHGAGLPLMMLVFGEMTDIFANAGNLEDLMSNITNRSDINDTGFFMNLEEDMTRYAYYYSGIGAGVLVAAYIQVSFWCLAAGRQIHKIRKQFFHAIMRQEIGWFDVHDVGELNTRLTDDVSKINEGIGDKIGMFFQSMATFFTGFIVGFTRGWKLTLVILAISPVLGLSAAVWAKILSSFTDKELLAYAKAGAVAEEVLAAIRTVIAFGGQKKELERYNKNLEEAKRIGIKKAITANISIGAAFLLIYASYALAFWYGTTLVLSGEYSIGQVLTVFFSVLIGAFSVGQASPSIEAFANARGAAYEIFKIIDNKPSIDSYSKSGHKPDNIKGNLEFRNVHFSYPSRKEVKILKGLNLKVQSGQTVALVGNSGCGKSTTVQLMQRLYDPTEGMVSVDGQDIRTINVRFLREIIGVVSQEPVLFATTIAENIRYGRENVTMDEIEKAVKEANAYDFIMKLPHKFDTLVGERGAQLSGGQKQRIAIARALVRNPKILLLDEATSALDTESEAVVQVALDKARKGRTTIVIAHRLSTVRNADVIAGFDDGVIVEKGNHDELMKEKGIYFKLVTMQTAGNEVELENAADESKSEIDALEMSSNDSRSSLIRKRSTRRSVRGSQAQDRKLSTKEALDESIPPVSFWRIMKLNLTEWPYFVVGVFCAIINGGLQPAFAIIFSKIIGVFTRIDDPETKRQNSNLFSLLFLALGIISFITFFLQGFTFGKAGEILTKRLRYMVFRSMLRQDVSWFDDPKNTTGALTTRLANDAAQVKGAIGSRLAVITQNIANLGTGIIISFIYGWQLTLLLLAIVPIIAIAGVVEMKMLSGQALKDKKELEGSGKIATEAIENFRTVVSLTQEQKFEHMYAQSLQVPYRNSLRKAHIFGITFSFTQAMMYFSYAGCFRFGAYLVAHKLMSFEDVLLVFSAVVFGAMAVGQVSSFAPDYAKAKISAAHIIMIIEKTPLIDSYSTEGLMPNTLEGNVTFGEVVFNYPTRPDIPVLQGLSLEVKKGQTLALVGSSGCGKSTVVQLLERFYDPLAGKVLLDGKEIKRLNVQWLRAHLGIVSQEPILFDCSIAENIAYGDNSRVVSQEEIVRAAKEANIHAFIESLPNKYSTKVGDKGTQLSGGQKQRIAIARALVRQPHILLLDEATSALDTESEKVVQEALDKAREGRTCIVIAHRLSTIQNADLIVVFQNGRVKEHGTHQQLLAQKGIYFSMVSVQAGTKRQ

Activity	Molecule
inhibitor [+]	BITTER MELON

These molecules were tested against T1, ATP-dependent translocase ABCB1 (assay: TP_TRANSPORTER: Daunomycin accumulation in Caco-2 cells).
Assay type: functional, cell-based
Outline: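 Caco-2 monolayers (passages 40–66) grown 14 days on collagen-coated 24-well plates. After two PBS washes and equilibration in HBSS with 4 mM bicarbonate and 10 mM HEPES, pH 7.4, cells were incubated with 40 nM [3H]-daunomycin ± sample for 2 h at 37°C. Ice-cold PBS/0.05% azide washes, Triton X-100 lysis, scintillation counting. Expressed as % of control, mean±s.d., n=3.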

Activity	Molecule
is not an inhibitor [-]	CCCCCCCCCCCCCCCC(=O)O.OCC(O)CO [PALMITIC ACID + GLYCEROL]
inhibitor [+]	CC/C=C/C/C=C/C/C=C/CCCCCCCC(=O)OCC(O)CO (stereo unspecified) [1-Monolinolenin]
is not an inhibitor [-]	OCC(O)CO [GLYCERIN]
is not an inhibitor [-]	CCCCCCCCCCCCCCCC(=O)OCC(COC(=O)CCCCCCCCCCCCCCC)OC(=O)CCCCCCCCCCCCCCC [TRIPALMITIN]
inhibitor [+]	CCCCCCCCCC(=O)OCC(O)CO (stereo unspecified) [MONOCTANOIN COMPONENT B]
inhibitor [+]	CCCCCCCCCCCCCCCCCC(=O)OCC(O)CO (stereo unspecified) [GLYCERYL MONOSTEARATE]
inhibitor [+]	CCCCCC/C=C\CCCCCCCC(=O)OCC(O)CO (stereo unspecified) [1-Monopalmitolein]
inhibitor [+]	CCCCCCCCCCCCCCCC(=O)OCC(O)CO (stereo unspecified) [1-Monopalmitin]
is not an inhibitor [-]	CCCCCCCCCCCCCCCC(=O)O [PALMITIC ACID]
inhibitor [+]	CCCCCCCCCCCC(=O)OCC(O)CO (stereo unspecified) [GLYCEROL MONOLAURATE]
inhibitor [+]	CCCCCCCC(=O)OCC(O)CO (stereo unspecified) [MONOCTANOIN COMPONENT A]
is not an inhibitor [-]	CCCCCCCCCCCCCCCC(=O)OCC(O)COC(=O)CCCCCCCCCCCCCCC [1,3-Dipalmitin]
inhibitor [+]	CCCCC/C=C/C/C=C/CCCCCCCC(=O)OCC(O)CO (stereo unspecified) [1-Monolinolein]
inhibitor [+]	CCCCCCCCCCCCCC(=O)OCC(O)CO (stereo unspecified)
is not an inhibitor [-]	CCCCCCCCCCCCCCCC(=O)OCC(CO)OC(=O)CCCCCCCCCCCCCCC (stereo unspecified) [1,2-Dipalmitin]
